Data from ChEMBL document CHEMBL4725354 (J Med Chem, 2020).
pIC50: −log10 of the molar value.

How the values were obtained:
[1] = target: T1, Broad substrate specificity ATP-binding cassette transporter ABCG2 (Homo sapiens, UniProt Q9UNQ0); experiment: Inhibition of human ABCG2 expressed in MDCK2 cells co-expressing GFP preincubated for 30 mins followed by Hoechst 33342 addition and measured every 60 sec for 120 mins by fluorescence assay; assay type: cell-based, MDCK-II
T1 sequence (Q9UNQ0 whole entry): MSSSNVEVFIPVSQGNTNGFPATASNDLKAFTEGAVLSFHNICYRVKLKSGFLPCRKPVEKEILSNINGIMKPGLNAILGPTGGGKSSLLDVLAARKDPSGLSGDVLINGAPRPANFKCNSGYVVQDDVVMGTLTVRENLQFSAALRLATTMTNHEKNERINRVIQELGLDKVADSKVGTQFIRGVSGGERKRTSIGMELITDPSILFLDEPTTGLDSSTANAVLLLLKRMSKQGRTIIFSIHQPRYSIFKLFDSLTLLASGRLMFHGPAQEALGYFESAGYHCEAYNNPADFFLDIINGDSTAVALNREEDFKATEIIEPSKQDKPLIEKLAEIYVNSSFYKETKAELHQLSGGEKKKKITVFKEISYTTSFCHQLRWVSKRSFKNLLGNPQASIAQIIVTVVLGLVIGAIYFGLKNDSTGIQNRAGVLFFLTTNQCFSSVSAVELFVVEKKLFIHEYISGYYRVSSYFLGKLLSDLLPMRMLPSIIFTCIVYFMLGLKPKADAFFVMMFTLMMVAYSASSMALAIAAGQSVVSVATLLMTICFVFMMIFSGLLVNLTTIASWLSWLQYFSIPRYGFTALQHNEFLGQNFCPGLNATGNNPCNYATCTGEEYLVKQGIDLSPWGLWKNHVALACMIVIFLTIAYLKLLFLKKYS
Summary of the method: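 MDCK II cells transfected with human ABCG2 cDNA C-terminally fused to GFP. Hoechst 33342 added at 1 µM final. Fluorescence (ex 355, em 460 nm) read every 60 s for 120 min. Steady-state means vs log concentration fitted by 3- or 4-parameter logistic to give IC50.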

ABCG2 [2] = target: T2, ABCG2 (Homo sapiens, UniProt Q9UNQ0); experiment: Inhibition of human ABCG2 expressed in MDCK2 cells co-expressing GFP preincubated for 30 mins followed by Hoechst 33342 addition and measured every 60 sec for 120 mins by fluorescence assay relative to control; assay type: cell-based, MDCK-II; settings: probe Hoechst 33342, read-out: Imax
T2 sequence (Q9UNQ0 whole entry): T1 sequence (Q9UNQ0 whole entry)
Summary of the method: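 MDCK II cells transfected with human ABCG2 cDNA C-terminally fused to GFP. Steady-state means vs log concentration fitted by 3- or 4-parameter logistic to give IC50.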

[3] = target: T1, Broad substrate specificity ATP-binding cassette transporter ABCG2; experiment: Inhibition of human ABCG2 expressed in MDCK2 cells co-expressing GFP preincubated for 15 mins followed by pheophorbideA addition and measured after 2 hrs by flow cytometric analysis; assay type: cell-based, MDCK-II
Summary of the method: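 Pheophorbide A added to 0.5 µM final and incubated 2 h. Read by flow cytometry (ex 488, em 695/50 nm); GFP expression checked at 525/30 nm. IC50 from 3- or 4-parameter logistic fit.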

ABCG2 [4] = target: T2, ABCG2; experiment: Inhibition of human ABCG2 expressed in MDCK2 cells co-expressing GFP preincubated for 15 mins followed by pheophorbideA addition and measured after 2 hrs by flow cytometric analysis relative to control; assay type: cell-based, MDCK-II; settings: probe pheophorbide A, read-out: Imax
MDCK-II [5] = experiment: Cytotoxicity against MDCK2 cells over expressing human ABCG2 at 10 uM assessed as reduction in cell viability after 72 hrs by MTT assay; assay type: ADME, cell-based, Canis lupus familiaris; settings: dog
Summary of the method: (§1)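 Single-concentration screen at 10 µM in MDCK II BCRP and parental MDCK II cells. MTT assay, 72 h at 37 °C, 5% CO2. Viability referenced to culture medium (100%) and 10% DMSO (0%). Mean ± SEM of at least three independent experiments with duplicates.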

MDCK-II [6] = experiment: Cytotoxicity against MDCK2 cells assessed as reduction in cell viability at 10 uM after 72 hrs by MTT assay; assay type: cell-based, Canis lupus familiaris; settings: dog; summary of the method: as §1
[7] = target: T3, ATP-dependent translocase ABCB1 (Homo sapiens, UniProt P08183); experiment: Inhibition of human ABCB1 expressed in A2780/ADR cells preincubated for 30 mins followed by calcein AM addition and measured every 60 secs for 60 mins by fluorescence assay; assay type: cell-based
Summary of the method: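 ABCB1 in A2780/ADR cells (kept resistant by one passage in 1 µM doxorubicin every 10 passages). 30,000 cells per well in Krebs-HEPES buffer, preincubated 30 min at 37 °C with inhibitor. Calcein AM added from a 3.125 µM solution. Fluorescence (ex 485, em 520 nm) read every 60 s for 60 min. Initial linear slopes vs log concentration fitted to give IC50.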

[8] = target: T3, ATP-dependent translocase ABCB1; experiment: Inhibition of human ABCB1-mediated multidrug resistance in human A2780/ADR cells assessed as potentiation of doxorubicin-induced cytotoxicity by measuring half maximal reversal concentration after 72 hrs by MTT assay; assay type: cell-based
[9] = target: Multidrug resistance-associated protein 1 (Homo sapiens, UniProt P33527); experiment: Inhibition of human ABCC1-mediated multidrug resistance in MDCK2 cells assessed as potentiation of doxorubicin-induced cytotoxicity by measuring half maximal reversal concentration after 72 hrs by MTT assay; assay type: cell-based; settings: mdck-ii
[10] = Growth inhibition of MDCK2 cells over expressing human ABCG2 after 72 hrs by MTT assay; assay type: ADME, cell-based, Canis lupus familiaris, MDCK-II; settings: dog, MDCK2 cells overexpressing human ABCG2
Summary of the method: (§2)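 MTT viability assay. Compound dilutions in culture medium (3.2 to 1000 µM as prepared). About 2,000 cells per well, 72 h at 37 °C, 5% CO2. Culture medium set as 100% and 10% DMSO as 0% viability. MTT added for 1 h, formazan dissolved in DMSO, absorbance read at 570 nm with 690 nm background. GI50 from nonlinear regression of absorbance vs log concentration; at least three independent experiments, duplicates, mean ± SEM.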

[11] = Growth inhibition of MDCK2 cells after 72 hrs by MTT assay; assay type: cell-based, Canis lupus familiaris, MDCK-II; settings: dog; summary of the method: as §2
ABCG2 [12] = experiment: Therapeutic ratio of GI50 for Growth inhibition of MDCK2 cells over expressing human ABCG2 to IC50 for inhibition of human ABCG2 expressed in MDCK2 cells co-expressing GFP preincubated for 30 mins followed by Hoechst 33342 addition and measured every 60 sec for 120 mins by fluorescence assay; assay type: toxicity, cell-based; settings: dog, MDCK2 cells overexpressing human ABCG2, probe Hoechst 33342; read-out: TI
ABCG2 [13] = experiment: Therapeutic ratio of GI50 for Growth inhibition of MDCK2 cells over expressing human ABCG2 to IC50 for inhibition of human ABCG2 expressed in MDCK2 cells co-expressing GFP preincubated for 15 mins followed by pheophorbideA addition and measured after 2 hrs by flow cytometric analysis; assay type: toxicity, cell-based; settings: dog, MDCK2 cells overexpressing human ABCG2, probe pheophorbide A; read-out: TI

Chain of Multidrug resistance-associated protein 1 (P33527 whole entry): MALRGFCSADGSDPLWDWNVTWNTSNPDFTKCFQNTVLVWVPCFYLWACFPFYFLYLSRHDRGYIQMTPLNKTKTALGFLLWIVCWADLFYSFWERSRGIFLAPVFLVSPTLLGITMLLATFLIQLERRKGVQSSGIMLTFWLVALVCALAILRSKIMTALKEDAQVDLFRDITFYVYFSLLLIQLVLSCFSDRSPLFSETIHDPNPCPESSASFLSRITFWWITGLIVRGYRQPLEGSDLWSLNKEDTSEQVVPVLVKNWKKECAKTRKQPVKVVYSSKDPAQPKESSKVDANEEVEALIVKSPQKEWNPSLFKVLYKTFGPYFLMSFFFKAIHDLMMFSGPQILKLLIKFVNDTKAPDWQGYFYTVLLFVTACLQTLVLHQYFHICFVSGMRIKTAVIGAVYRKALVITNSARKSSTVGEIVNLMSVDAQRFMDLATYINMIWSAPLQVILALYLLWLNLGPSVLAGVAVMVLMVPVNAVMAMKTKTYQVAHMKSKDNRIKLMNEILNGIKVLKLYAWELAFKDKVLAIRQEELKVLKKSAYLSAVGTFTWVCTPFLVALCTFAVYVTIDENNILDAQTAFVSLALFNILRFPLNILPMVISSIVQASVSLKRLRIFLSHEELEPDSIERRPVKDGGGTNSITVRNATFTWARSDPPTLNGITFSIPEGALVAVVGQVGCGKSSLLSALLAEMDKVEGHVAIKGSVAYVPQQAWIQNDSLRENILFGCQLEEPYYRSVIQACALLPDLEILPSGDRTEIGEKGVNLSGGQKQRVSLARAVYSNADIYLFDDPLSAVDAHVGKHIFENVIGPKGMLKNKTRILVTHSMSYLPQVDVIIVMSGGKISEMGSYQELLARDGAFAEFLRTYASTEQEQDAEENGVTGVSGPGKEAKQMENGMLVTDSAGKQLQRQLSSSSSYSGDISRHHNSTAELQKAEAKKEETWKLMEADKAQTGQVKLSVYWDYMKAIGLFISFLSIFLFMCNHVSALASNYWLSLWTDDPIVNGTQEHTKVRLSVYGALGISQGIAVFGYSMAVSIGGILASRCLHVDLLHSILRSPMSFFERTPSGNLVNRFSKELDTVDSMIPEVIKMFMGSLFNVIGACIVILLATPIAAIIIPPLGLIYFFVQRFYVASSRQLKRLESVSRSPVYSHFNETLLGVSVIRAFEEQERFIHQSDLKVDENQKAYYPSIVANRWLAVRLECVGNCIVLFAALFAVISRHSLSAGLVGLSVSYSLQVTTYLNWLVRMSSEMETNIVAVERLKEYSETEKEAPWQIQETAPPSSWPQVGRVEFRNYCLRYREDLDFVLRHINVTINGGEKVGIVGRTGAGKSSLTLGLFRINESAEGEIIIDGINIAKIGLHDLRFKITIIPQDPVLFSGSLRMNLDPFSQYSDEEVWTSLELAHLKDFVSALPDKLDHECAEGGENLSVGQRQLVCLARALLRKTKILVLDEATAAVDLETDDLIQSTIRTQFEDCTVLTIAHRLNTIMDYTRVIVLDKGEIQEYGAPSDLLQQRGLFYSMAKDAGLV
T3 sequence (P08183 whole entry): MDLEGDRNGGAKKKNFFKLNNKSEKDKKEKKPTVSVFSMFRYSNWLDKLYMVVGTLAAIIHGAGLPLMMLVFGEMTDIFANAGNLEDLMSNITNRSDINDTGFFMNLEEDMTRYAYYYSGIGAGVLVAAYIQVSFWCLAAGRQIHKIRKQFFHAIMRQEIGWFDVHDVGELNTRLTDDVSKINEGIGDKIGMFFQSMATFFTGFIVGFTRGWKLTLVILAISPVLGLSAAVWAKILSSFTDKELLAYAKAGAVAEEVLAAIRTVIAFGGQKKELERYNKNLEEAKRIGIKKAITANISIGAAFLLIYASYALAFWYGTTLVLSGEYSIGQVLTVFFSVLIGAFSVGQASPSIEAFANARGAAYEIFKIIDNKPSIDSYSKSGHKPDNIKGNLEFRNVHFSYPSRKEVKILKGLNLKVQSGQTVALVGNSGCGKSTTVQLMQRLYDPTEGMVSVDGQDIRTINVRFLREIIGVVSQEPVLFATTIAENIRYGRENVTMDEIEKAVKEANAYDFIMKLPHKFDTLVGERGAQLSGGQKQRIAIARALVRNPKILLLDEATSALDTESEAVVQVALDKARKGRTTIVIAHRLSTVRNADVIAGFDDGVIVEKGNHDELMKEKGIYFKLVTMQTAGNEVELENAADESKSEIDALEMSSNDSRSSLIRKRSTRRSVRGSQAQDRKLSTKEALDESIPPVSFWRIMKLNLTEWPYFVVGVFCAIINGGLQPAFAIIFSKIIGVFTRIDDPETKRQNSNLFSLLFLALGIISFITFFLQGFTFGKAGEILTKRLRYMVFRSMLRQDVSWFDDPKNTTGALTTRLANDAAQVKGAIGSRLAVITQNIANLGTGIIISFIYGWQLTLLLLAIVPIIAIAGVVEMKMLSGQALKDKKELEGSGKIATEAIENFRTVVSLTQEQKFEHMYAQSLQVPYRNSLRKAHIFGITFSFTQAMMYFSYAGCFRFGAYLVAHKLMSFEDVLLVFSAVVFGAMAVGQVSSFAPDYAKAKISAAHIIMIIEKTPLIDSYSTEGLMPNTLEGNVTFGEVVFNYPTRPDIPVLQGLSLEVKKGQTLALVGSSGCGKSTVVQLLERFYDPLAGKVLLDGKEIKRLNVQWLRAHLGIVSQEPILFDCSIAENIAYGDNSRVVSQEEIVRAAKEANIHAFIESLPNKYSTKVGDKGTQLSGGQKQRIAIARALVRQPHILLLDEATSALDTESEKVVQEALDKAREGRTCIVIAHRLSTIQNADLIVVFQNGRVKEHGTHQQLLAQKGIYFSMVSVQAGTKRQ

| Structure (SMILES) | pIC50 [1] | Emax at 2 h (ABCG2 [2]) [%] | pIC50 [3] | Emax at 2 h (ABCG2 [4]) [%] | pIC50 [7] | Activity (MDCK-II [5]) | Activity (MDCK-II [6]) | inhibition (INH) [8] | inhibition (INH) [9] | GI50 at 72 h [10] [nM] | GI50 at 72 h [11] [nM] | selectivity ratio (ABCG2 [12]) | selectivity ratio at 2 h (ABCG2 [13]) |
| --- | --- | --- | --- | --- | --- | --- | --- | --- | --- | --- | --- | --- | --- |
| Cc1cc(Nc2cccc(F)c2)nc(-c2ccccc2)n1 | 5.95 | 100 | 6.11 | 100 | – | Non-Toxic | Non-Toxic | – | – | – | – | – | – |
| Cc1cc(Nc2ccc(F)c([N+](=O)[O-])c2)nc(-c2ccccc2)n1 | 6.00 | 100 | 6.11 | 100 | – | Non-Toxic | Non-Toxic | – | – | – | – | – | – |
| C[S+](C)[O-] [DIMETHYL SULFOXIDE] | – | – | – | – | – | – | – | – | – | 137000 | 123000 | – | – |
| Cc1cc(Nc2ccc([N+](=O)[O-])c(Cl)c2)nc(-c2ccccc2)n1 | 7.23 | 76 | 6.64 | 86 | – | Non-Toxic | Non-Toxic | – | – | – | – | – | – |
| COc1cc(Nc2cc(C)nc(-c3ccccc3)n2)ccc1Br | 6.55 | 100 | 6.48 | 53 | 5.30 | Non-Toxic | Non-Toxic | Not Active | Not Active | – | – | – | – |
| Cc1cc(Nc2ccc(F)c(C#N)c2)nc(-c2ccccc2)n1 | 6.51 | 100 | 7.06 | 59 | – | Non-Toxic | Non-Toxic | – | – | 96700 | 102000 | 315 | 1120 |
| Cc1cc(Nc2cccc(Br)c2)nc(-c2ccccc2)n1 | 6.05 | 100 | 6.41 | 83 | 5.15 | Non-Toxic | Non-Toxic | Not Active | Not Active | – | – | – | – |
| Cc1cc(Nc2cccc(O)c2)nc(-c2ccccc2)n1 | 6.60 | 74 | 6.29 | 59 | – | Non-Toxic | Non-Toxic | – | – | – | – | – | – |
| Cc1cc(Nc2ccc(C#N)c(C(F)(F)F)c2)nc(-c2ccccc2)n1 | 7.16 | 114 | 6.41 | 92 | – | Toxic | Toxic | – | – | 9570 | 9890 | 139 | 25 |

More lines, in order of rising pIC50 [1], values ahead:

| pIC50 [1] | Emax at 2 h (ABCG2 [2]) [%] | pIC50 [3] | Emax at 2 h (ABCG2 [4]) [%] | pIC50 [7] | Structure (SMILES) | Activity (MDCK-II [5]) | Activity (MDCK-II [6]) | inhibition (INH) [8] | inhibition (INH) [9] | GI50 at 72 h [10] [nM] | GI50 at 72 h [11] [nM] | selectivity ratio (ABCG2 [12]) | selectivity ratio at 2 h (ABCG2 [13]) |
| --- | --- | --- | --- | --- | --- | --- | --- | --- | --- | --- | --- | --- | --- |
| 5.37 | 100 | 5.60 | 100 | – | Cc1cc(Nc2cccc(CO)c2)nc(-c2ccccc2)n1 | Non-Toxic | Non-Toxic | – | – | – | – | – | – |
| 5.60 | 100 | 5.44 | 100 | 4.80 | Cc1cc(Nc2ccc(CC#N)cc2)nc(-c2ccccc2)n1 | Non-Toxic | Non-Toxic | – | – | – | – | – | – |
| 6.06 | 100 | 5.88 | 100 | 5.05 | COc1ccc(Nc2cc(C)nc(-c3ccccc3)n2)cc1F | Non-Toxic | Non-Toxic | – | – | – | – | – | – |
| 6.09 | 100 | 6.00 | 100 | 5.23 | Cc1cc(Nc2cccc(Cl)c2)nc(-c2ccccc2)n1 | Non-Toxic | Non-Toxic | Not Active | Not Active | – | – | – | – |
| 6.09 | 100 | 5.79 | 100 | 4.88 | Cc1cc(Nc2ccc3c(c2)OCCO3)nc(-c2ccccc2)n1 | Non-Toxic | Non-Toxic | – | – | – | – | – | – |
| 6.22 | 100 | 6.26 | 83 | 5.14 | COc1ccc(Nc2cc(C)nc(-c3ccccc3)n2)cc1C(F)(F)F | Toxic | Toxic | Not Active | Not Active | 8400 | 10100 | 14 | 15 |
| 6.57 | 96 | 6.30 | 100 | 4.87 | COc1cccc(Nc2cc(C)nc(-c3ccccc3)n2)c1 | Non-Toxic | Non-Toxic | – | – | – | – | – | – |
| 6.60 | 105 | 6.38 | 101 | 4.75 | Cc1cc(Nc2ccc3c(c2)C(=O)NC3=O)nc(-c2ccccc2)n1 | Non-Toxic | Non-Toxic | – | – | – | – | – | – |
| 6.73 | 117 | 6.26 | 100 | – | Cc1cc(Nc2ccc(C#N)c(C#N)c2)nc(-c2ccccc2)n1 | Non-Toxic | Non-Toxic | – | – | – | – | – | – |
| 6.89 | 80 | 6.84 | 68 | – | Cc1cc(Nc2cccc([N+](=O)[O-])c2)nc(-c2ccccc2)n1 | Non-Toxic | Non-Toxic | – | – | – | – | – | – |
| 6.92 | 90 | 7.23 | 40 | – | Cc1cc(Nc2ccc(C#N)c(Br)c2)nc(-c2ccccc2)n1 | Non-Toxic | Non-Toxic | – | – | 145000 | 188000 | 1220 | 2440 |
| 7.28 | 79 | 6.81 | 67 | 4.95 | Cc1cc(Nc2ccc([N+](=O)[O-])cc2)nc(-c2ccccc2)n1 | Non-Toxic | Non-Toxic | – | – | 17000 | 16700 | 327 | 111 |
